Assay results as given in ChEMBL document CHEMBL4270633, “Discovery of novel vinyl sulfone derivatives as anti-tumor agents with microtubule polymerization inhibitory and vascular disrupting activities” (Eur J Med Chem, 2018).
The source made the active and inactive calls. The calls are words filed in the database; no cut-off is given here.

Legend:
[1] = test system: HepG2; experiment: Antiproliferative activity against human HepG2 cells after 72 hrs by MTT assay; type: functional, cell-based; conditions: HepG2, 72 h
Summary of the method: (§1)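 Cells seeded and held 24 h at 37 °C, 5% CO2, then exposed to a concentration series in medium with 0.1% DMSO for 72 h. MTT (5 mg/mL in PBS) added for 4 h and OD read at 490 nm. IC50 taken from dose-response curves; mean ± SD of at least three independent experiments.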

[2] = test system: K562; experiment: Antiproliferative activity against human K562 cells after 72 hrs by MTT assay; type: functional, cell-based; conditions: K562, 72 h; summary of the method: as §1
[3] = test system: A549; experiment: Antiproliferative activity against human A549 cells after 72 hrs by MTT assay; type: functional, cell-based; conditions: A549, 72 h; summary of the method: as §1
[4] = Inhibition of porcine brain tubulin polymerization after 30 mins by spectrophotometric method; parameters: species or system Sus scrofa
Summary of the method: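 Purified tubulin (2 mg/mL) in PEM buffer (80 mM PIPES pH 6.9, 0.5 mM EGTA, 2 mM MgCl2, 15% glycerol), preincubated on ice with compound or DMSO vehicle, then GTP added. Absorbance at 340 nm followed at 37 °C for 30 min. IC50 derived from area under the polymerization curve.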

[5] = test system: K562; experiment: Antiproliferative activity against human K562 cells at 1 uM after 72 hrs by MTT assay; type: functional, cell-based
[6] = test system: K562; experiment: Antiproliferative activity against human K562 cells at 0.1 uM after 72 hrs by MTT assay relative to control; type: functional
[7] = test system: H22; experiment: Antitumor activity against mouse H22 cells implanted in ICR mouse assessed as tumor growth inhibition at 8 mg/kg, iv administered once in 2 days for 21 days relative to control; type: functional; conditions: read-out: TGI
Summary of the method: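 Male ICR mice, five weeks old, inoculated s.c. in the right flank with 1 × 10^6 H22 cells. After one day, randomized into groups of six. Given i.v. 15 or 30 mg/kg daily for 21 days in 10% DMF/2% Tween 80/88% saline, or 8 mg/kg every 2 days; vehicle control given i.v. Tumors excised and weighed; inhibition (%) = (1 − treated/control mean tumor weight) × 100.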

[8] = test system: Mus musculus; experiment: Toxicity in ICR mouse implanted with mouse H22 cells assessed as decrease in body weight at 8 mg/kg, iv administered once in 2 days for 21 days; type: organism-based; conditions: in vivo
Summary of the method: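 H22 s.c. allograft in male ICR mice, groups of six. Dosing i.v. at 15 or 30 mg/kg once daily for 21 days (10% DMF/2% Tween 80/88% saline), or 8 mg/kg once every 2 days. Body weight recorded every 2 days.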

Row | Structure (SMILES) | IC50 [1] [nM] | IC50 [2] [nM] | IC50 [3] [nM] | IC50 [4] [nM] | Activity [5] | Activity [6] | inhibition in vivo at 8 mg/kg [7] [%] | Activity [8]
1 | COc1ccc(/C=C(\Cl)S(=O)(=O)c2cc(OC)c(OC)c(OC)c2)cc1O | > 1000 | > 1000 | > 5000 | – | – | – | – | –
2 | COc1ccc(/C=C(\Cl)[S+]([O-])c2cc(OC)c(OC)c(OC)c2)cc1O (stereo not drawn) | 243 | 183 | 1200 | 3830 | – | – | – | –
3 | COc1cc(S(=O)(=O)/C=C/c2ccc(C)cc2)cc(OC)c1OC | – | – | – | – | Active | Active | – | –
4 | COc1ccc(/C=C(\C#N)[S+]([O-])c2cc(OC)c(OC)c(OC)c2)cc1O (stereo not drawn) | > 1000 | > 1000 | > 5000 | – | – | – | – | –
5 | COc1cc(S(=O)(=O)/C=C/c2ccccc2)cc(OC)c1OC | – | – | – | – | Active | Active | – | –
6 | CC(=O)O[C@H]1C(=O)[C@@]2(C)[C@H]([C@H](OC(=O)c3ccccc3)[C@]3(O)C[C@H](OC(=O)[C@H](O)[C@@H](NC(=O)c4ccccc4)c4ccccc4)C(C)=C1C3(C)C)[C@]1(OC(C)=O)CO[C@@H]1C[C@@H]2O [PACLITAXEL] | – | – | – | – | – | – | 74.6 | Toxic
7 | COc1ccc(/C=C/S(=O)(=O)c2cc(OC)c(OC)c(OC)c2)cc1OC | – | – | – | – | Active | Active | – | –

More lines, main results first:

Row | IC50 [1] [nM] | IC50 [2] [nM] | IC50 [3] [nM] | IC50 [4] [nM] | Structure (SMILES) | Activity [5] | Activity [6] | inhibition in vivo at 8 mg/kg [7] [%] | Activity [8]
8 | 102 | 60 | 387 | 3690 | COc1ccc(/C=C/C(=O)c2cc(OC)c(OC)c(OC)c2)cc1O | – | – | – | –
9 | 267 | 219 | 2280 | 8230 | COc1ccc(/C=C/S(=O)(=O)c2cc(OC)c(OC)c(OC)c2)cc1O | Active | 35.3% | – | –
10 | 591 | 473 | 1310 | – | COc1ccc(/C=C(\F)S(=O)(=O)c2cc(OC)c(OC)c(OC)c2)cc1O | – | – | – | –
11 | 307 | 258 | 1460 | 7180 | COc1ccc(/C=C/[S+]([O-])c2cc(OC)c(OC)c(OC)c2)cc1O (stereo not drawn) | – | – | – | –
12 | 710 | 580 | 2730 | – | COc1ccc(/C=C(\C)S(=O)(=O)c2cc(OC)c(OC)c(OC)c2)cc1O | – | – | – | –
